Compound activity as filed in PubChem.
Rows were chosen to be rich in hits. Some 2.3% of all compounds tested hit in one or more screens of this group.
PLC-gamma1 inh = blocks human PLC-gamma1 enzyme activity; purified PLC-gamma1, fluorogenic substrate, fluorescence; inhibition, % at 12.2 µM; actives 0.84% (n = 370,000); in the data active = inhibition above about 9.5%
ADAM17 inh = inhibits human ADAM17 | P78536 | recombinant ADAM17, EDANS/DABCYL FRET peptide cleavage | inhibition, % at 6.95 µM | actives 0.83% (n = 370,000);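 active = inhibition above the mean of compounds lying between control limits plus 3 SD, set per campaign, cut at about 8.5% in these data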
Target sequence (P78536 215-824 limits assumed): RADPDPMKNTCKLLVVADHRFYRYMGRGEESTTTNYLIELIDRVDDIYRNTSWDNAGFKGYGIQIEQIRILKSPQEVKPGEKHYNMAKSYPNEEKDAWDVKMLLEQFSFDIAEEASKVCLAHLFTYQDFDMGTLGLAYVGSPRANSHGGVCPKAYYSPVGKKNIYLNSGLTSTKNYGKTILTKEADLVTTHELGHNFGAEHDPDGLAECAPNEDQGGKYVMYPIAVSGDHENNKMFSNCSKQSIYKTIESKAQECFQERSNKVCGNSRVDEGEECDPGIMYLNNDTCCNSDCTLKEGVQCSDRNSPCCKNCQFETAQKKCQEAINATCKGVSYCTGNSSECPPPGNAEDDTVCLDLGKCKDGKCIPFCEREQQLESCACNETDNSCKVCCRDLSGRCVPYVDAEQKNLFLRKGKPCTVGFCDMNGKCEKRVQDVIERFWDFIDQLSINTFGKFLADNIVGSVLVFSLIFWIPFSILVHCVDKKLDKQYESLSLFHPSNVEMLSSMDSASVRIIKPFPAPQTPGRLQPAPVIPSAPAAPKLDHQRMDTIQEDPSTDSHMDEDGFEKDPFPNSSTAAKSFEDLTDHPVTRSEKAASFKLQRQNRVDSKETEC
PLCb3 inh = PLC-beta3 (human) inhibition, primary screen. Purified PLC-beta3, fluorogenic substrate, fluorescence. Q01970. inhibition, % at 12.2 µM. actives 0.18% (n = 370,000); in the data active = inhibition above about 11%
ADAM10 inh = ADAM10 inhibition, QFRET primary screen | O14672 | AID 720582 | actives 0.62% (n = 370,000) | recombinant ADAM10, EDANS/DABCYL FRET peptide cleavage, 3 h | inhibition, % at 7 µM;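 active = inhibition above a per-campaign cutoff equal to the mean of compounds falling between control-based bounds plus 3 SD, cut at about 20% in these data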
Tn7 DDE FP = DD(E)-Tn7 binding inhibition, primary FP screen; inhibition, % at 8.3 µM; FP displacement of FITC-Tn7 peptide from fibrin DD(E); 0% = median of compound wells per plate; actives 0.13% (n = 370,000); AID 720508; P02675;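 active = inhibition above the mean of compounds falling within the control limits plus 3 SD of them, cut at about 14% in these data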
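Assay system: Human clot-derived fibrin DD(E) complex | Buffer or medium: Tris/NaCl/CaCl2 buffer, pH 7.8 | Repeats: One replicate per compound | Benchmarks: Aha-Tn7 high control | Measure: % inhibition scaled between sample-field median and high-control FP | Schedule: 10 min plus 3 h, room temperature | Signal: Fluorescence polarization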
DDE Tn6 FP inh = disrupts Tn6 cyclic peptide binding to fibrin D-Dimer-E complex | Fibrin DD(E) TRITC-Tn6 fluorescence polarization displacement | actives 0.21% (n = 370,000) | inhibition, % at 8.3 µM | P02675;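 active = inhibition above a per-campaign cutoff: mean of compounds within control limits plus 3 SD, cut at about 15% in these data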
Numbers stand for hits.

COc1ccccc1NC(=O)CSc1nnc(COc2ccc(Cl)cc2)n1Cc1ccco1 was read as PLC-gamma1 inh inactive, ADAM17 inh inactive, PLCb3 inh inactive, ADAM10 inh inactive, Tn7 DDE FP inactive and DDE Tn6 FP inh inactive.
`O=C(Cc1cccs1)N/N=C\c1ccccc1` gave PLC-gamma1 inh inactive, ADAM17 inh inactive, PLCb3 inh inactive, ADAM10 inh inactive, Tn7 DDE FP inactive and DDE Tn6 FP inh inactive.
Screening CN(C(=O)c1cccc(NC(=O)Cc2cccc(NC(=O)C3CCN(C(=O)C4CC4)CC3)c2)c1)C1CC1 returned PLC-gamma1 inh 13, ADAM17 inh inactive, PLCb3 inh inactive, ADAM10 inh inactive, Tn7 DDE FP inactive and DDE Tn6 FP inh inactive.
`O=C(O)c1ccc(N(Cc2ccccc2)S(=O)(=O)c2ccccc2)cc1` gave PLC-gamma1 inh inactive, ADAM17 inh inactive, PLCb3 inh inactive, ADAM10 inh inactive, Tn7 DDE FP inactive and DDE Tn6 FP inh inactive.
Screening Cc1ccccc1C(=O)N(Cc1ccccn1)CC1CCCO1 (centres undefined) returned PLC-gamma1 inh inactive, ADAM17 inh inactive, PLCb3 inh inactive, ADAM10 inh inactive, Tn7 DDE FP inactive and DDE Tn6 FP inh inactive.
Screening Cc1cccc(C(=O)N2CCC(=O)N([C@H](COCc3ccccc3)Cc3ccccc3)CC2)c1 returned PLC-gamma1 inh inactive, ADAM17 inh inactive, PLCb3 inh inactive, ADAM10 inh inactive, Tn7 DDE FP inactive and DDE Tn6 FP inh inactive.
For O=C(OCCN1CCN(C2CN(Cc3cn(Cc4ccccc4Cl)nn3)S(=O)(=O)C2)CC1)c1cc2ccccc2o1 (centres undefined) the results were PLC-gamma1 inh inactive, ADAM17 inh inactive, PLCb3 inh inactive, ADAM10 inh inactive, Tn7 DDE FP inactive and DDE Tn6 FP inh inactive.
For O=C(CCCSc1nc(-c2ccco2)cc(C(F)(F)F)n1)Nc1ccc2c(c1)OCO2 the results were PLC-gamma1 inh inactive, ADAM17 inh inactive, PLCb3 inh inactive, ADAM10 inh 26, Tn7 DDE FP inactive and DDE Tn6 FP inh inactive.
Screening CC(=O)N(Cc1ccccc1)c1ccc(C(=O)O)cc1 returned PLC-gamma1 inh 9.7, ADAM17 inh inactive, PLCb3 inh inactive, ADAM10 inh inactive, Tn7 DDE FP inactive and DDE Tn6 FP inh inactive.
For CC(C)NC(=O)CSc1ccccc1C(=O)N1CCN(S(=O)(=O)Cc2ccccc2)CC1 the results were PLC-gamma1 inh 11, ADAM17 inh inactive, PLCb3 inh inactive, ADAM10 inh inactive, Tn7 DDE FP inactive and DDE Tn6 FP inh inactive.
Screening CC1=NN(c2ccc(F)cc2)C(=O)C1C(c1cccc(O)c1)c1c(C)[nH]n(-c2ccc(F)cc2)c1=O (centres undefined) returned PLC-gamma1 inh 18, ADAM17 inh inactive, PLCb3 inh 12, ADAM10 inh inactive, Tn7 DDE FP inactive and DDE Tn6 FP inh inactive.
For C=CC[C@@H](CC(=O)N(CCO)Cc1ccccc1)C(=O)NC[C@@H](OC(=O)[C@@H](CC=C)Cc1ccc(F)cc1)c1ccccc1 the results were PLC-gamma1 inh 10, ADAM17 inh 10.0, PLCb3 inh inactive, ADAM10 inh inactive, Tn7 DDE FP inactive and DDE Tn6 FP inh inactive.
For Cn1c(SCc2c(Cl)cccc2Cl)nnc1-c1cccs1 the results were PLC-gamma1 inh 11, ADAM17 inh inactive, PLCb3 inh inactive, ADAM10 inh inactive, Tn7 DDE FP inactive and DDE Tn6 FP inh inactive.
O=C(NCCc1ccccc1)c1cc2sccc2n1Cc1ccccc1 was read as PLC-gamma1 inh 10, ADAM17 inh inactive, PLCb3 inh inactive, ADAM10 inh inactive, Tn7 DDE FP inactive and DDE Tn6 FP inh inactive.
Screening CCC(=O)c1ccc(OCC(O)CN(CCc2ccccc2)Cc2ccccc2)cc1 (centres undefined) returned PLC-gamma1 inh inactive, ADAM17 inh 9.3, PLCb3 inh inactive, ADAM10 inh inactive, Tn7 DDE FP inactive and DDE Tn6 FP inh inactive.
Screening CCn1c(=O)cc(OCC(=O)NCc2ccc(C)o2)c2ccccc21 returned PLC-gamma1 inh inactive, ADAM17 inh inactive, PLCb3 inh inactive, ADAM10 inh inactive, Tn7 DDE FP inactive and DDE Tn6 FP inh inactive.
`C=CC[C@@H](CC(=O)N(CCO)Cc1ccccc1)C(=O)N[C@@H](COC(=O)[C@@H](CC=C)Cc1ccc(F)cc1)Cc1ccccc1` gave PLC-gamma1 inh inactive, ADAM17 inh 13, PLCb3 inh inactive, ADAM10 inh 23, Tn7 DDE FP inactive and DDE Tn6 FP inh inactive.
For COc1ccc(NC(=O)N2CCCC(c3nc(-c4ccc(C(C)C)cc4)no3)C2)cc1 (centres undefined) the results were PLC-gamma1 inh inactive, ADAM17 inh 11, PLCb3 inh inactive, ADAM10 inh 25, Tn7 DDE FP inactive and DDE Tn6 FP inh inactive.
For COC(=O)c1ccc(Cn2ccc3ccc(-c4ccc5ccn(C(=O)c6ccccc6C)c5c4)cc32)cc1 the results were PLC-gamma1 inh inactive, ADAM17 inh inactive, PLCb3 inh inactive, ADAM10 inh inactive, Tn7 DDE FP inactive and DDE Tn6 FP inh inactive.
For CC(=O)Nc1ccc(SCC(=O)c2cc(C)n(-c3ccccc3F)c2C)cc1 the results were PLC-gamma1 inh inactive, ADAM17 inh inactive, PLCb3 inh inactive, ADAM10 inh inactive, Tn7 DDE FP inactive and DDE Tn6 FP inh inactive.
Screening O=C(c1ccccc1)c1ccccc1 returned PLC-gamma1 inh inactive, ADAM17 inh inactive, PLCb3 inh 11, ADAM10 inh inactive, Tn7 DDE FP inactive and DDE Tn6 FP inh inactive.
`Cc1cc(C)c(C(=O)COC(=O)[C@H](C)Nc2ccc(C(F)(F)F)cc2[N+](=O)[O-])c(C)c1` gave PLC-gamma1 inh inactive, ADAM17 inh inactive, PLCb3 inh inactive, ADAM10 inh inactive, Tn7 DDE FP inactive and DDE Tn6 FP inh inactive.
Screening Cn1nnnc1SCc1ccc(C(=O)Nc2nccs2)cc1 returned PLC-gamma1 inh inactive, ADAM17 inh inactive, PLCb3 inh inactive, ADAM10 inh inactive, Tn7 DDE FP inactive and DDE Tn6 FP inh inactive.
`CCc1ccccc1OCC(=O)Nc1cccc(S(=O)(=O)NCc2ccco2)c1` gave PLC-gamma1 inh inactive, ADAM17 inh inactive, PLCb3 inh inactive, ADAM10 inh inactive, Tn7 DDE FP inactive and DDE Tn6 FP inh inactive.
Screening O=C(Nc1nc(-c2ccccc2)cs1)C1CCCN(S(=O)(=O)c2ccccc2)C1 (centres undefined) returned PLC-gamma1 inh inactive, ADAM17 inh 9.4, PLCb3 inh inactive, ADAM10 inh inactive, Tn7 DDE FP inactive and DDE Tn6 FP inh inactive.
COc1ccc(C2CCC3(CCC(=O)N3CCO)CC2)cc1 (centres undefined) was read as PLC-gamma1 inh inactive, ADAM17 inh inactive, PLCb3 inh inactive, ADAM10 inh inactive, Tn7 DDE FP inactive and DDE Tn6 FP inh inactive.
For c1coc(CSSCc2ccco2)c1 the results were PLC-gamma1 inh 13, ADAM17 inh inactive, PLCb3 inh inactive, ADAM10 inh inactive, Tn7 DDE FP inactive and DDE Tn6 FP inh inactive.
`OCCN1CCN(CCCN2c3ccccc3CCc3ccccc32)CC1` gave PLC-gamma1 inh 13, ADAM17 inh inactive, PLCb3 inh inactive, ADAM10 inh inactive, Tn7 DDE FP inactive and DDE Tn6 FP inh inactive.
